Experimental data published in ChEMBL document CHEMBL1129041, “Design of orally active dual inhibitors of neutral endopeptidase and angiotensin-converting enzyme with long duration of action” (J Med Chem, 1996).

Assays:
[1] = biological target: T1, Angiotensin-converting enzyme (Rattus norvegicus, UniProt P47820); test: In vitro inhibition of rat angiotensin I converting enzyme
T1 sequence (P47820 whole entry): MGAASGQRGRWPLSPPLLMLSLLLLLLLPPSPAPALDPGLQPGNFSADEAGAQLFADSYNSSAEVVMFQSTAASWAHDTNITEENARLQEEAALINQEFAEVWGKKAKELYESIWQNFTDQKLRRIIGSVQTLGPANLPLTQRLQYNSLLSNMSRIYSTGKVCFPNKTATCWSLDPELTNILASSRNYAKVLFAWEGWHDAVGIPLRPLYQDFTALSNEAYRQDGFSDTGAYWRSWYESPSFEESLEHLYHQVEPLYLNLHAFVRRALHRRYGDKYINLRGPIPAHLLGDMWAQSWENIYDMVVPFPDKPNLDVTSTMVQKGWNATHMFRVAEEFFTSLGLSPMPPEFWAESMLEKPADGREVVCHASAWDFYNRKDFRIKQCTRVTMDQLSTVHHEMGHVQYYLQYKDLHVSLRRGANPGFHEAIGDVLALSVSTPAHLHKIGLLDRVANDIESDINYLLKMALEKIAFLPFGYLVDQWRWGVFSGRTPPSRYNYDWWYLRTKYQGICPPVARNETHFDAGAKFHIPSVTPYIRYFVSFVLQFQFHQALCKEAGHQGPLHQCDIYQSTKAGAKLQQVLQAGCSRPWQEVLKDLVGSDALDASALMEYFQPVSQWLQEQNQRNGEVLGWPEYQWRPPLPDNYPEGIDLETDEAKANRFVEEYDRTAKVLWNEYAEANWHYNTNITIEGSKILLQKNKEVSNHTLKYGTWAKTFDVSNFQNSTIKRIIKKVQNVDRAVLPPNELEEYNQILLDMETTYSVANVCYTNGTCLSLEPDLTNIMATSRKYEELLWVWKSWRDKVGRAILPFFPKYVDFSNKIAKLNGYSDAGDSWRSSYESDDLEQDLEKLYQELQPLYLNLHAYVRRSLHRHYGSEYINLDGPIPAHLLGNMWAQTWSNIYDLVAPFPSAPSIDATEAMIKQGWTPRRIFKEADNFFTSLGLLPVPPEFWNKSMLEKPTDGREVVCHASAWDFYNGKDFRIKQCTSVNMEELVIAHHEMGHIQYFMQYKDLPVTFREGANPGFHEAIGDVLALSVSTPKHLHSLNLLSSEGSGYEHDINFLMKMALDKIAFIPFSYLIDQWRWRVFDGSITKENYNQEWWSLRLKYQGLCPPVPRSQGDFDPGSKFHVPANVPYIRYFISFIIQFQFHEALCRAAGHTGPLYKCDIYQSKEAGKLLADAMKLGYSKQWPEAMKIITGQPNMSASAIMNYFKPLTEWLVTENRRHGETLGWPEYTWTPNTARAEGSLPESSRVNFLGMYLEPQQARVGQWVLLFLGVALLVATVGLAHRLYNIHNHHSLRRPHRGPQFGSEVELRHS
Method in brief: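 ACE purified from rat testis, 0.02 pmol/100 µL final, preincubated 15 min at 37 °C with varying inhibitor in 50 mM Tris-HCl pH 8.0. N-Cbz-Phe-His-Leu added to 0.05 mM final, 15 min; stopped with 2 M NaOH. His-Leu measured fluorimetrically (ex 365, em 495 nm) against a His-Leu calibration curve. IC50 is the mean ± SEM of three experiments in triplicate.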

Neprilysin = biological target: T2, Neprilysin (Oryctolagus cuniculus, UniProt P08049); test: In vitro inhibition of neutral endopeptidase
T2 sequence (P08049 whole entry): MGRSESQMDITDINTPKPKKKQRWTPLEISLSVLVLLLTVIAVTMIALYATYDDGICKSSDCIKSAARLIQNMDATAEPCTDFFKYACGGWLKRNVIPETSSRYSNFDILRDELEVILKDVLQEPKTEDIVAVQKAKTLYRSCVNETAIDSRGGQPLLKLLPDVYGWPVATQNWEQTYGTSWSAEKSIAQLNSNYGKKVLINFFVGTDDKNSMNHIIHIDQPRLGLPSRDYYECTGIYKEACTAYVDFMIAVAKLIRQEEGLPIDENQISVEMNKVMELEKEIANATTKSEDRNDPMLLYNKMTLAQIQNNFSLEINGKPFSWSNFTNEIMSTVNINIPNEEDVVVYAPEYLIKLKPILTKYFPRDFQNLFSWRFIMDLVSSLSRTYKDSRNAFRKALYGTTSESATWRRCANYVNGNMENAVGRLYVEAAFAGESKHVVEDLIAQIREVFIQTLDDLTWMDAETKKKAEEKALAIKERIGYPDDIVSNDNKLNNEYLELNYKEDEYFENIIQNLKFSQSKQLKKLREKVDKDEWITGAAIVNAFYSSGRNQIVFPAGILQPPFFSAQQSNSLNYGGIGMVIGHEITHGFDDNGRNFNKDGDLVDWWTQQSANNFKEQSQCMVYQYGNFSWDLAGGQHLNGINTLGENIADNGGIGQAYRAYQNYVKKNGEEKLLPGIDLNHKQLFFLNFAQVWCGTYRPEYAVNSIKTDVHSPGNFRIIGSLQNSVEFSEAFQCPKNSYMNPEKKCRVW
Method in brief: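 NEP purified from rabbit kidney, 1 pmol/100 µL final, preincubated 15 min at 25 °C with increasing inhibitor concentrations in 50 mM Tris-HCl pH 7.4. Substrate [3H]-D-Ala2-Leu-enkephalin at 20 nM final, 30 min; stopped with 0.5 M HCl. [3H]Tyr-D-Ala-Gly separated on polystyrene beads and counted by scintillation. IC50 is the mean ± SEM of three independent experiments run in triplicate.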

IC50 [1] [nM] | IC50 (Neprilysin) [nM] | Compound
0.6 | 3.5 | O=C(NCC(=O)N1[C@@H](c2ccccc2O)CC[C@H]1C(=O)O)[C@@H](S)Cc1ccc(O)cc1
2.5 | 5.5 | Cc1ccc([C@H]2CC[C@@H](C(=O)O)N2C(=O)CNC(=O)[C@@H](S)Cc2ccc(O)cc2)cc1

Continued, molecule first:

Compound | IC50 [1] [nM] | IC50 (Neprilysin) [nM]
O=C(NCC(=O)N1[C@@H](c2ccccc2)CC[C@H]1C(=O)O)[C@@H](S)Cc1ccccc1 | 0.55 | 1.6
Cc1ccccc1[C@H]1CC[C@@H](C(=O)O)N1C(=O)CNC(=O)[C@@H](S)Cc1ccccc1 | 3.1 | 5.3
Cc1ccc([C@H]2CC[C@@H](C(=O)O)N2C(=O)CNC(=O)[C@@H](S)Cc2ccccc2)cc1 | 6.8 | 12.5
O=C(NCC(=O)N1[C@@H](c2cccc(O)c2)CC[C@H]1C(=O)O)[C@@H](S)Cc1ccc(O)cc1 | 0.7 | 1.6
Cc1ccccc1C1CC[C@@H](C(=O)O)N1C(=O)CNC(=O)[C@@H](S)Cc1ccc(O)cc1 (single isomer, unassigned) | 5 | 2.7
